# MrgX1 PAM = allosterically activates human MrgX1 receptor signaling | 0.63% of 310,000 active | AID 588675 | B-score at 10 µM | MrgX1-HEK293, Fluo-4 calcium flux, FDSS; stronger effect = higher value | Q96LB2;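 active means plate-corrected calcium response at least 3 library SD above typical, normal starting fluorescence, not activating the receptor alone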;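 further: compound read alongside a low EC10 to EC30 dose of BAM8-22 agonist; peak minus trough fluorescence over baseline measured at the second addition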
# Target sequence (Q96LB2 whole entry, looked up): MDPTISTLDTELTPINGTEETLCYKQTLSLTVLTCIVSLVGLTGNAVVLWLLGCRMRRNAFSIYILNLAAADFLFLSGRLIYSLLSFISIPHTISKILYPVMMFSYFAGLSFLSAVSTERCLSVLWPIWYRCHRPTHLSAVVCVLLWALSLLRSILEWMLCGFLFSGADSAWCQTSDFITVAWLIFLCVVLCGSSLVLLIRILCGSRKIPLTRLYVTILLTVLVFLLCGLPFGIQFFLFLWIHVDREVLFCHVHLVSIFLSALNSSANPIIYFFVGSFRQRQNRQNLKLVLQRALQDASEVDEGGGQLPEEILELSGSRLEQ
# MrgX1 agonist = activates human MrgX1 receptor signaling | Q96LB2 | MrgX1-HEK293 cells, Fluo-4 calcium fluorescence, agonist mode; stronger effect = higher value | B-score at 10 µM | 0.44% of 310,000 active;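 active means calcium response B-score plate-corrected fluorescence ratio at least 3 library SD, with starting fluorescence B-score inside 5 SD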
#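 System: HEK293 cells stably expressing human MrgX1 receptor; Dosing: test compound in the initial addition of three; Schedule: overnight plating, then 30 min 37 °C plus 30 min room-temperature dye loading; Detection: kinetic calcium dye fluorescence, Fluo-4 NW; Controls: per-plate positive and negative controls for Z′ factor.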
# RGS4 pot = potentiators or activators of RGS4 | 0.92% of 310,000 active | HEK293 M3R/inducible RGS4, carbachol calcium flux Fluo4; stronger effect = lower value | B-score at 10 µM;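 active means B-score of the integrated calcium signal more than 4 SD below the library mean, with starting fluorescence not abnormally high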;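 further: negative B-score means reduced calcium response which marks RGS4 activation or potentiation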
#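 test system = HEK293 cells with stable M3R and inducible RGS4 | schedule = recording 10 s baseline at 1 Hz, 100 s post-agonist | technique = Fluo4-AM (2 µM) calcium-flux fluorescence, kinetic read | measure = Agonist-evoked peak-minus-minimum fluorescence over baseline, integrated ratio, B score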
# RGS4 inh = human RGS4 inhibition; AID 463165; 0.45% of 310,000 active; B-score at 10 µM; HEK293 M3R/RGS4 inducible, Fluo-4 calcium flux; stronger effect = higher value; triggered by carbachol at its EC20; P49798;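 active means B-score, a plate-corrected calcium signal, over three deviations above library mean, with baseline fluorescence within five deviations of library mean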;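 further: RGS4 expression induced by doxycycline in cells with stable M3 receptor; B-score is computed from the integrated fluorescence ratio over baseline after carbachol; higher B-score means a larger calcium signal and so more RGS4 inhibition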
# Target sequence (P49798 whole entry, looked up): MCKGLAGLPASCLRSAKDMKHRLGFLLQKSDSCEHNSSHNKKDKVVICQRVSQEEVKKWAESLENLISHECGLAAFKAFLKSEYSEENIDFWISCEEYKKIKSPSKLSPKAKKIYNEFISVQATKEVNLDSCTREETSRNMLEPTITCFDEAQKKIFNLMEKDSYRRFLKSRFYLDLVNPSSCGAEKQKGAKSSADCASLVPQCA
# MrgX1 antag = human MrgX1 receptor antagonism, primary screen. Q96LB2. MRGX1-HEK293 calcium flux, Fluo-4, BAM8-22 antagonism; stronger effect = lower value. B-score at 10 µM. 1.3% of 310,000 active. AID 588676;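 active means calcium-response B-score plate-corrected more than 3 library SD below zero, starting fluorescence within 5 deviations, no agonist response on first addition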;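 further: peak minus trough fluorescence over baseline after final BAM8-22 challenge near maximal dose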
# MrgX1 ag confirm = human MrgX1 agonism, re-confirmation screen | shares compounds with MrgX1 agonist | MrgX1-HEK293, Fluo-4 calcium fluorescence, FDSS | 78% of 600 active | activation, % at 10 µM;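 active means calcium signal rise, corrected for plate position, at least 3 library SD high, with starting brightness within 5 such deviations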
# MrgX1 allo conf = human MrgX1 positive allosteric modulation, re-confirmation. shares compounds with MrgX1 PAM. 13% of 1,200 active. MrgX1-HEK293, Fluo-4 calcium fluorescence, FDSS. activation (ratio percentage), % at 10 µM;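 active means ratio at least 3 SD above the weak peptide control, stable starting fluorescence, no direct agonism earlier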;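 further: compound followed by low BAM8-22 agonist challenge near EC20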
# MrgX1 ant reconf = reconfirmed antagonist of human MrgX1 receptor signaling; 19% of 2,300 active; MrgX1-HEK293, BAM8-22 calcium flux, Fluo-4; stronger effect = lower value; remaining BAM8-22 calcium response % of control (stronger effect = lower value), % at 10 µM; shares compounds with MrgX1 antag; AID 602420;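 active means remaining agonist calcium response no higher than 100% minus 3 SD of agonist-only control wells, with starting fluorescence near control levels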;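 further: agonist BAM8-22 given at a near maximal EC90 to ECmax level; peak minus minimum fluorescence divided by baseline after agonist addition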
# HEK293 Ca flux = counter-screen for MrgX1 antagonists: effect in parental HEK293 cells. shares compounds with MrgX1 antag. Fluo-4 calcium fluorescence, FDSS. fluorescence ratio F(max-min)/F0 at 10 µM. 2% of 4,000 active;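 active means duplicate-averaged calcium fluorescence ratio at least three times the standard deviation of buffer wells, a nonspecific response in parental cells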
# HEK293 Ca counter = MrgX1 allosteric activator counter-screen hit in parental HEK293 cells; shares compounds with MrgX1 antag; parental HEK293 calcium flux, Fluo-4 fluorescence ratio; stronger effect = higher value; fluorescence ratio F(max-min)/F0 at 10 µM; 0.4% of 4,000 active; AID 624114;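 active means calcium fluorescence ratio, averaged over duplicates, at least 3 SD of the buffer-well ratio, meaning a nonspecific response in receptor-free cells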;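 further: untransfected parental HEK293 lacking MrgX1 used as counterscreen for MrgX1 allosteric activators; fluorescence change taken during the second addition on a kinetic imager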
# HEK293 Ca cntr2 = counter-screen for MrgX1 activators: effect in parental HEK293 cells; AID 624115; 8.7% of 4,000 active; fluorescence ratio F(max-min)/F0 at 10 µM; shares compounds with MrgX1 antag; Fluo-4 calcium fluorescence (FDSS); stronger effect = higher value;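 active means calcium fluorescence ratio at least three times the spread of buffer wells, meaning a non-specific response in parental cells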
# A number is an active result; - = inactive; . = no result given. In the library only some 3.5% were active in any assay of this set; here they are far more common.
SMILES,MrgX1 PAM,MrgX1 agonist,RGS4 pot,RGS4 inh,MrgX1 antag,MrgX1 ant reconf,HEK293 Ca flux,HEK293 Ca counter,HEK293 Ca cntr2,others
O=C(c1cccn2c(=O)c3cc(Br)ccc3nc12)N1CCC2(CC1)OCCO2,-,-,-,-,-,.,.,.,.,
CC(C)CCn1c(=O)c(C(=O)NCc2ccc3c(c2)OCO3)c(O)c2ccccc21,-,-,-,-,-7.7,-,-,-,-,
O=P1(N(CCCl)CCCl)NCCCO1 (stereo unspecified),-,-,-,-,-,.,.,.,.,
CCN1CCN(Cc2ccc(OC(F)(F)F)cc2)CC1,-,-,-,-,-,.,.,.,.,
Cc1sc2ncnc(N3CCC(C(=O)Nc4ccc(C#N)c(Cl)c4)CC3)c2c1C,-,-,-,-,-5.8,-,-,-,-,
CC(C)(C)c1ccc(O)c(CN2CCN(c3ccccc3)CC2)c1,-,-,-,-,-9.3,-,-,-,-,
CCOc1ccc(-c2cc(C)[n+](CCc3ccc(OC)c(OC)c3)c(-c3ccc(OCC)cc3)c2)cc1,-,-,-9.9,-,-13,70%,-,-,-,
Cc1ccccc1NS(=O)(=O)c1ccc(OCC(=O)N2CCN(C)CC2)cc1,-,-,-,-,-,.,.,.,.,
O=P(O)(O)Cc1c(Cl)cccc1Cl,-,-,-,-,-,.,.,.,.,
COc1ccccc1-n1c(-c2ccoc2)nc2ccccc2c1=O,-,-,-,-,-4.7,-,-,-,-,
O=C(COc1ccc(Cl)cc1)NCCc1cnc[nH]1,-,-,-,-,-,.,.,.,.,
O=C(CN1CC(c2ccccc2)CC1=O)Nc1ccc(F)cc1 (stereo unspecified),-,-,-,-,-10,-,-,-,-,
Cc1nn(Cc2ccccc2)c(C)c1C(=O)NCc1ccccc1,-,-,-,-,-,.,.,.,.,
CCc1ccc(-n2c(O)c(/C=N/N3CCCCC3c3cccnc3)c(=O)[nH]c2=O)cc1 (stereo unspecified),-,-,-,-,-11,-,-,-,-,
C[C@H]1CCC[C@H](O)CCCCCc2cc(O)cc(O)c2C(=O)O1,-,-,-,-,-,.,.,.,.,
CCCCCCn1c(=O)c(C(=O)Nc2ncccc2C)c(O)c2ccccc21,-,-,-,-,-,.,.,.,.,
CC(C)CC1C(C#N)=C(N)Oc2c1c(=O)oc1ccccc21 (stereo unspecified),-,-,-,-,-6.3,-,-,-,-,
COC(=O)C1=C(c2ccc(S(C)(=O)=O)cc2)C[C@@H]2CC[C@H]1N2C(=O)NCC1CC1,-,-,-,-,-9.4,-,-,-,-,
C[C@H]1CCC[C@@H](O)CCC/C=C/c2cc(O)cc(O)c2C(=O)O1,-,31,-,-,-,.,-,-,-,MrgX1 ag confirm=176%
Nc1ccc([As](=O)(O)O)cc1,-,-,-,-,-6,-,-,-,-,
COC(=NC1CCCC1)C(O)c1c[nH]c2ccccc12 (stereo unspecified),-,-,-,-,-,.,.,.,.,
CCOC(=O)c1c(C)n(Cc2ccccc2)c2ccc(OCC(O)CNC(C)(C)C)cc12 (stereo unspecified),-,-,-,-,-4.7,.,.,.,.,
COc1ccc(C(=O)C2CCCN(Cc3ccc(C)s3)C2)c(OC)c1 (stereo unspecified),-,-,-,-,-,.,.,.,.,

# Screening data: PubChem BioAssay, Johns Hopkins Ion Channel Center
